Where two headings read alike, the source gives them in different places. Marks after values point to notes of the source that are not given here.
Columns and labels:
[1] = Stability in rat plasma; type: in vitro ADME; settings: for Rat Plasma t1/2: 80% rat plasma in PBS pH 7.4, 37 °C; for half-life at 1 μM: rat, pooled rat plasma diluted to 80% (vol/vol) with PBS, pH 7.4
Summary of the method: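 Heparinized rat blood from cardiac puncture gave plasma (1,900 x g), pooled and diluted to 80% v/v with 100 mM PBS, pH 7.4. Test compound was added from a 100 μM DMSO stock and incubated at 37 °C with shaking. Timed samples were quenched in ice-cold acetonitrile, spun, and analysed by reversed-phase HPLC-UV against plasma calibration curves. Apparent t1/2 came from log-concentration-versus-time regression.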

[2] = Stability in phosphate buffered saline at pH 7.4; type: physicochemical; settings: PBS pH 7.4, 37 °C; for pH 7.4 (%), percent remaining after 24 h incubation: 1 μM compound
Summary of the method: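 Test compound at 1 μM final (1% DMSO) in 10 mM PBS, pH 7.4, at 37 °C. Aliquots were taken at intervals and quantified by LC against calibration curves built in spiked PBS. Reported as percent remaining after 24 h.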

[3] = target: T1, FAAH (Rattus norvegicus, UniProt P97612); assay: FAAH activity in vitro, rat brain membranes, [3H]-anandamide hydrolysis; type: biochemical
T1 sequence (P97612 1-579): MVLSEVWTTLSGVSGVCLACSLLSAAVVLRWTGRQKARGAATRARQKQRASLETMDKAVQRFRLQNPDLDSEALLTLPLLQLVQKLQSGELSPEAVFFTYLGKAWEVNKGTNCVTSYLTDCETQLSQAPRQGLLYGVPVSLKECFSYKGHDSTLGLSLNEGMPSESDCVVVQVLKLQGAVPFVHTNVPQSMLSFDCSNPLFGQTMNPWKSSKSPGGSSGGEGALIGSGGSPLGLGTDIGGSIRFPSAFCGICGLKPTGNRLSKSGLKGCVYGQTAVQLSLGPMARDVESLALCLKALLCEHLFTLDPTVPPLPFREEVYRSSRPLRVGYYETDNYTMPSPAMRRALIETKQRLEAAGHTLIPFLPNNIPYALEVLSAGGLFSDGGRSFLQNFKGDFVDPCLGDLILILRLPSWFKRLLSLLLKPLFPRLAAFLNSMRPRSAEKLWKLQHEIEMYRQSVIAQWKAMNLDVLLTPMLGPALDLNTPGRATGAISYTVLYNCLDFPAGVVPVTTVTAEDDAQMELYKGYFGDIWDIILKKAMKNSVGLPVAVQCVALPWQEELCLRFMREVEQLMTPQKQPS

[4] = Brain tissue and serum drug levels in mice by LC/MS; type: in vivo, mouse; settings: 1 mg-kg^−1 i.p.; for AUC in the brain: 2 h time-course, n = 3; for Cmax in brain tissue: single administration, n = 3 per timepoint
[5] = target: T2, FAAH (Mus musculus, UniProt O08914); assay: Brain FAAH activity measured ex vivo after i.p. administration in mice; settings: for ID50 / Percent FAAH activity remaining at 1 mg-kg^−1 / inhibition of brain FAAH activity in vivo: mice; for ID50 / inhibition of brain FAAH activity in vivo: i.p.; for ID50: brain FAAH activity ex vivo; for ED50: mouse, ip, read-out: ID50; for Percent FAAH activity remaining at 1 mg-kg^−1: 1 mg-kg^−1 i.p., brain FAAH ex vivo, printed in ID50 column; for inhibition of brain FAAH activity in vivo: doses up to 1 mg-kg^−1
T2 sequence (O08914 1-579): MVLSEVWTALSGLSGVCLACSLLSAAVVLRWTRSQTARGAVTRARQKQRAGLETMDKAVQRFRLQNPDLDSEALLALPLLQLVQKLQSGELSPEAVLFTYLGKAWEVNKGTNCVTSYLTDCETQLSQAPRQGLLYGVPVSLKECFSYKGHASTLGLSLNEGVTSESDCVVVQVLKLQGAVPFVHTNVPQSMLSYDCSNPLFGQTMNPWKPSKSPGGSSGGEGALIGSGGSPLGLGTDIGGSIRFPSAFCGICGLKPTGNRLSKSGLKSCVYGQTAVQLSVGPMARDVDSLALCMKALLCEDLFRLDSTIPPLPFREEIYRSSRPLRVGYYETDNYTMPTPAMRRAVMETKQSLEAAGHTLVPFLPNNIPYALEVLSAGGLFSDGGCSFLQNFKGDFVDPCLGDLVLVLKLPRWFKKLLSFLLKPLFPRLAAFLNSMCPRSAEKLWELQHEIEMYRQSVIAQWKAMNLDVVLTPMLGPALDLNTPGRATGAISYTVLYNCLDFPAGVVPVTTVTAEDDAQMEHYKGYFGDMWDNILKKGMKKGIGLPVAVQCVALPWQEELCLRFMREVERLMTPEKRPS
Summary of the method: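 Mice received a single i.p. injection. Brains were frozen in liquid N2, thawed, homogenized in 10 vol ice-cold 50 mM Tris pH 7.5 with 0.32 M sucrose, and spun at 1000 x g for 10 min at 4 °C. Homogenate (50 μg protein) was incubated for 30 min at 37 °C in 50 mM Tris pH 7.5 with 0.05% fatty acid-free BSA and 10 μM anandamide plus [3H]-anandamide. Reactions were stopped with chloroform/methanol (1:1), and aqueous-layer radioactivity was scintillation counted.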

[6] = test system: liver carboxylesterases; type: biochemical; settings: rat liver microsomes, 30, 100 and 300 nM
Summary of the method: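 Commercial rat liver microsomes (2.5 μg) were preincubated with test compound for 30 min at room temperature. p-Nitrophenylacetate was then added (1 mM final). After 20 min, p-nitrophenol formation was read as absorbance at 405 nm.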

[7] = rat brain membranes, 10 μM anandamide, no pre-incubation

Q: Which “Rat Plasma t1/2” value [1] does the source give for `O=C(NC1CCCCC1)Oc1cccc(-c2ccccc2)c1` [Compound 1a] here?
A: 42.7 ± 3.7 min

Q: And the “pH 7.4 (%), percent remaining after 24 h incubation” value (from here on “pH 7.4 (%), percent remaining”) [2]?
A: 41.1 ± 1.1%

Q: What about the IC50 [3, 7] of the same molecule?
A: 25.6 ± 2 nM

Q: And the “AUC in the brain” value [4]?
A: 2589 ± 423 arbitrary units

Q: And the “Cmax in brain tissue” value [4]?
A: 74 ± 3 pmol/g

Q: And the ID50 [5]?
A: 0.81 mg/kg

Q: Which half-life at 1 μM [1] does the source give for `NC(=O)c1cccc(-c2cccc(OC(=O)NC3CCCCC3)c2)c1` [Compound 1d] here?
A: 33 ± 0.5 min

Q: What about the “pH 7.4 (%), percent remaining” value [2] of the same molecule?
A: 40.2 ± 0.6%

Q: What about the “AUC in the brain” value [4] of the same molecule?
A: 6036 ± 899 arbitrary units

Q: And the “Cmax in brain tissue” value [4]?
A: 226 ± 29 pmol/g

Q: And the ED50 [5]?
A: 0.22 mg/kg

Q: Which “pH 7.4 (%), percent remaining” value [2] does the source give for `Nc1ccc(OC(=O)NC2CCCCC2)cc1-c1ccccc1` [Compound 1h, Cyclohexylcarbamic acid 6-aminobiphenyl-3-yl ester] here?
A: 89.0 ± 0.5%

Q: And the IC50 [3]?
A: 27.2 ± 4.8 nM

Q: What about the ED50 [5] of the same molecule?
A: 0.18 mg/kg

Q: And the “effect on liver carboxylesterase activities compared to URB597” value [6]?
A: reduced effects on liver carboxylesterase activities

Q: Which “Rat Plasma t1/2” value [1] does the source give for `O=C(NCCCCCCCCc1ccccc1)Oc1cccc(-c2ccccc2)c1` [Compound 1c] here?
A: 7.0 ± 0.1 min

Q: And the “pH 7.4 (%), percent remaining” value [2]?
A: 65.9 ± 3.1%

Q: What about the IC50 [3, 7] of the same molecule?
A: 5.4 ± 0.5 nM

Q: And the “in vitro FAAH potency relative to parent URB524 (times more potent)” value ([3]; ratio of IC50 versus URB524)?
A: approximately 5 fold

Q: And the “Percent FAAH activity remaining at 1 mg-kg^−1” value [5]?
A: 105% ^[b]

Q: And the “inhibition of brain FAAH activity in vivo” value [5]?
A: completely inactive in vivo

Q: Which half-life at 1 μM [1] does the source give for `NC(=O)c1cccc(-c2cccc(OC(=O)NCCCCCCCCc3ccccc3)c2)c1` [Compound 1f, 8-Phenyloctylcarbamic acid 3′-carbamoylbiphenyl-3-yl ester] here?
A: 4 ± 0.1 min

Q: What about the “pH 7.4 (%), percent remaining” value [2] of the same molecule?
A: 42.8 ± 1.4%

Q: And the IC50 [3]?
A: 0.26 ± 0.02 nM

Q: What about the “drug levels in serum and brain after administration” value [4] of the same molecule?
A: little or no increase in drug levels in serum and brain

Q: And the “Percent FAAH activity remaining at 1 mg-kg^−1” value [5]?
A: 65%^b

Q: What about the “inhibition of brain FAAH activity in vivo” value [5] of the same molecule?
A: little or no

Q: Which “Rat Plasma t1/2” value [1] does the source give for `O=C(NCCCCc1ccccc1)Oc1cccc(-c2ccccc2)c1` [Compound 1b] here?
A: 6.6 ± 0.7 min

Q: And the “plasma t1/2, fold shorter than URB524” value ([1]; rat plasma, versus URB524)?
A: approximately 6 fold

Q: What about the “pH 7.4 (%), percent remaining” value [2] of the same molecule?
A: 35.9 ± 2.7%

Q: What about the IC50 [3, 7] of the same molecule?
A: 9.4 ± 2.8 nM

Q: What about the ID50 [5] of the same molecule?
A: 0.96 mg/kg

Q: What does the source list for `O=C(NC1CCCCC1)Oc1ccc([N+](=O)[O-])c(-c2ccccc2)c1` [Compound 1i, Cyclohexylcarbamic acid 6-nitrobiphenyl-3-yl ester]?
A: pH 7.4, value expressed as t1/2 [2]: 1.7 ± 0.1 ^[c] min; IC50 [3]: > 30000 nM

From paper PMC3016090 (ChemMedChem, 2009)
